Data set [1] has as its system Staphylococcus aureus. Briefly: Antibacterial activity against methicillin-resistant Staphylococcus aureus ATCC 43300 by broth microdilution method. Format: functional. The method in brief:
(§1)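 MIC by standard NCCLS broth microdilution against resistant S. aureus strains, reported in µg/mL. Clarithromycin and azithromycin were run alongside as references.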

Data set [2] deals with Staphylococcus aureus. Briefly: Antibacterial activity against penicillin-resistant Staphylococcus aureus ATCC 31007 by broth microdilution method. Format: functional. In a few lines:
as §1
(In broth dilution the organism is exposed to a series of concentrations in liquid medium.)

The test system of data set [3] is Streptococcus pneumoniae. Briefly: Antibacterial activity against erythromycin-resistant Streptococcus pneumoniae B1 by broth microdilution method. Format: functional. In a few lines: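 MIC by standard NCCLS broth microdilution, reported in µg/mL. The strain expresses the ermB gene. Clarithromycin and azithromycin were run alongside as references.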
Data set [4] has as its system Streptococcus pneumoniae. The data set is described as follows: Antibacterial activity against erythromycin-resistant Streptococcus pneumoniae AB11 by broth microdilution method. Format: functional. The method in brief:
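MIC by standard NCCLS broth microdilution, reported in µg/mL. The strain expresses the ermB and mefA genes. Clarithromycin and azithromycin were run alongside as references.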

In the next data set the test system is Streptococcus pyogenes. The data set is described as follows: Antibacterial activity against erythromycin-resistant Streptococcus pyogenes R1 by broth microdilution method. Format: functional. In a few lines: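 MIC by standard NCCLS broth microdilution, reported in µg/mL. The strain is a clinically isolated erythromycin-resistant strain. Clarithromycin and azithromycin were run alongside as references.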

A further data set deals with Pseudomonas aeruginosa. Briefly: Antibacterial activity against penicillin-susceptible Pseudomonas aeruginosa ATCC 27853 by broth microdilution method. Type of data set: functional. In a few lines:
(§2)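 MIC determined by standard broth microdilution per NCCLS recommendations, read as minimal inhibitory concentration in µg/mL. Standard ATCC strains tested alongside the other panel strains, with clarithromycin and azithromycin as reference agents.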

In data set [5] the test system is Staphylococcus aureus. The data set is described as follows: Antibacterial activity against erythromycin-susceptible Staphylococcus aureus ATCC 25923 by broth microdilution method. Format: functional. In a few lines:
as §2

The test system of the next data set is Bacillus subtilis. Briefly: Antibacterial activity against penicillin-susceptible Bacillus subtilis ATCC9372 by broth microdilution method. Type of data set: functional. In a few lines: as §2
Data set [6] can be described thus: Chemical stability of the compound in pH 7.4 phosphate solution after 24 hrs by HPLC analysis. Format: physicochemical. The conditions noted are these: buffer, pH 7.4, 24 h. In a few lines: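 Compound held in phosphate solution (pH = 7.4) at 25 °C and monitored by HPLC over 24 h. Stability judged from change in peak area.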

In brackets after ≈: the same amount, converted by molar mass. Where only a bound is given, the exact number is not on record here.

A word on the MIC: it is the lowest concentration that inhibits growth of the organism. Higher therefore signals a need for much substance. In the case of `CO[C@]1(C)C[C@@H](C)[C@H](OC(=O)c2cccc(C(F)(F)F)c2)[C@H](C)CN(C)CCOC(=O)[C@H](C)C(=O)[C@H](C)[C@H]1O[C@@H]1O[C@H](C)C[C@H](N(C)C)[C@H]1OC(=O)c1cccc(C(F)(F)F)c1`, the MIC against Staphylococcus aureus [1] was over 256 µg/mL; against Staphylococcus aureus [2], over 256 µg/mL; against Streptococcus pneumoniae [3] it was over 256 µg/mL; against Streptococcus pneumoniae [4], over 256 µg/mL; in the data set with Streptococcus pyogenes, over 256 µg/mL; against Pseudomonas aeruginosa it was over 128 µg/mL. The minimal inhibitory concentration (MIC) against Staphylococcus aureus [5] is 128 µg/mL (≈ 144 µM); in the data set with Bacillus subtilis, over 128 µg/mL. The Stabilty entry in data set [6] was “Stable”.
On to `CO[C@]1(C)C[C@@H](C)[C@H](OC(=O)c2ccc(Cl)cc2)[C@H](C)CN(C)CCOC(=O)[C@H](C)C(=O)[C@H](C)[C@H]1O[C@@H]1O[C@H](C)C[C@H](N(C)C)[C@H]1OC(=O)c1ccc(Cl)cc1`, for which the MIC was over 256 µg/mL with Staphylococcus aureus [1]; over 256 µg/mL against Staphylococcus aureus [2]; 128 µg/mL (≈ 156 µM) in the data set with Streptococcus pneumoniae [3]; over 256 µg/mL against Streptococcus pneumoniae [4]; over 256 µg/mL with Streptococcus pyogenes; over 128 µg/mL in the data set on Pseudomonas aeruginosa. For the same compound, the results for the MIC with Staphylococcus aureus [5] and with Bacillus subtilis were 128 µg/mL (≈ 156 µM) and over 128 µg/mL, respectively. The Stabilty result in data set [6] is reported as “Stable”.
For the compound `CO[C@]1(C)C[C@@H](C)[C@H](OC(=O)c2ccc(C)cc2)[C@H](C)CN(C)CCOC(=O)[C@H](C)C(=O)[C@H](C)[C@H]1O[C@@H]1O[C@H](C)C[C@H](N(C)C)[C@H]1OC(=O)c1ccc(C)cc1`, the MIC against Staphylococcus aureus [1] is over 256 µg/mL; against Staphylococcus aureus [2], over 256 µg/mL; against Streptococcus pneumoniae [3], over 256 µg/mL; against Streptococcus pneumoniae [4], over 256 µg/mL; in the data set on Streptococcus pyogenes it was over 256 µg/mL; with Pseudomonas aeruginosa, over 128 µg/mL. In addition, the MIC against Staphylococcus aureus [5] was 128 µg/mL (≈ 164 µM); against Bacillus subtilis, over 128 µg/mL. Moreover, the Stabilty entry in [6] is “Stable”.
As for `CO[C@]1(C)C[C@@H](C)[C@H](OC(=O)c2ccccc2)[C@H](C)CN(C)CCOC(=O)[C@H](C)C(=O)[C@H](C)[C@H]1O[C@@H]1O[C@H](C)C[C@H](N(C)C)[C@H]1OC(=O)c1ccccc1`, the MIC against Staphylococcus aureus [1] is over 256 µg/mL; against Staphylococcus aureus [2], over 256 µg/mL; with Streptococcus pneumoniae [3], over 256 µg/mL; against Streptococcus pneumoniae [4] it was over 256 µg/mL; with Streptococcus pyogenes it was over 256 µg/mL; with Pseudomonas aeruginosa, over 128 µg/mL. Also, the MIC against Staphylococcus aureus [5] is 128 µg/mL (≈ 170 µM); in the data set on Bacillus subtilis it was over 128 µg/mL. Further, in data set [6], the Stabilty result is “Stable”.
In the case of `CO[C@]1(C)C[C@@H](C)[C@H](OC(=O)c2cccc(Br)c2)[C@H](C)CN(C)CCOC(=O)[C@H](C)C(=O)[C@H](C)[C@H]1O[C@@H]1O[C@H](C)C[C@H](N(C)C)[C@H]1OC(=O)c1cccc(Br)c1`, the MIC against Staphylococcus aureus [1] is over 256 µg/mL; in the data set with Staphylococcus aureus [2], over 256 µg/mL; with Streptococcus pneumoniae [3] it was over 256 µg/mL; in the data set on Streptococcus pneumoniae [4] it was over 256 µg/mL; in the data set with Streptococcus pyogenes it was over 256 µg/mL; with Pseudomonas aeruginosa, over 128 µg/mL. Besides, the figures for the MIC in the data set on Staphylococcus aureus [5] and against Bacillus subtilis were 64 µg/mL (≈ 70.3 µM) and over 128 µg/mL, respectively.
